Structures are written as SMILES. Active and inactive are the calls of the source. The calls are words filed in the database; no cut-off is given here. Where only a bound is given, the exact number is not on record here.

Series [1] has as its target T1, Butyrophilin subfamily 3 member A1 (Homo sapiens, UniProt O00481). Kind of series: Binding affinity to BTN3A1 in human PBMC-derived Vgamma9/Vdelta2 T cells assessed as increase in CD69/CD25 level incubated for overnight by flow cytometric analysis. The class given is tissue-based, Vgamma9Vdelta2 T cell. The procedure, abridged: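 Healthy-donor PBMCs, 5 × 10^5 cells per well, stimulated with compounds over 10 pM to 100 μM, or 1 aM to 100 μM in a separate run. Incubated overnight at 37 °C/5% CO2. Vγ9+Vδ2+ cells gated within live CD3+ cells by flow cytometry and scored as % CD69+CD25+.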
Target sequence in this assay (O00481 whole entry): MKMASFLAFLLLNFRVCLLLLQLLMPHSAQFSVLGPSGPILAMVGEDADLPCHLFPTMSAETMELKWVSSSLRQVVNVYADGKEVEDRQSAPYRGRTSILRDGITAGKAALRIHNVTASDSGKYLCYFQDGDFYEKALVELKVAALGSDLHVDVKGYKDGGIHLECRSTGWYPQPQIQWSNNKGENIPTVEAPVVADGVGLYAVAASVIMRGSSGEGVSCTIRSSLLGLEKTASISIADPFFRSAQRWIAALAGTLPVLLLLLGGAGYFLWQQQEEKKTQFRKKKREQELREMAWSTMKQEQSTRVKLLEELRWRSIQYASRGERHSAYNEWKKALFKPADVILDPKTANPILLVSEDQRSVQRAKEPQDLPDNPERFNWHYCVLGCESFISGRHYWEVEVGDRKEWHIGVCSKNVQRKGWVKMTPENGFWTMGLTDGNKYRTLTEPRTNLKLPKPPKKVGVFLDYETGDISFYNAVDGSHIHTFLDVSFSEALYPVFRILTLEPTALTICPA

In series [2] the target is T1, Butyrophilin subfamily 3 member A1. The series can be described thus: Binding affinity to BTN3A1 in human PBMC-derived Vgamma9/Vdelta2 T cells. The format is tissue-based, Vgamma9Vdelta2 T cell.
Target sequence in this assay (O00481 whole entry): as above
Series [3] has the same target. Kind of series: Binding affinity to BTN3A1 in human PBMC-derived Vgamma9/Vdelta2 T cells assessed as induction of Vgamma9/Vdelta2 T cell mediated T-24 cell lysis co-expressing GFP at 10 pM preincubated 4 hrs followed by compound washout and subsequent Vgamma9Vdelta2 T cell addition at 8:1 effector/target ratio and measured after 18 hrs by fluorescence based assay. The format is tissue-based. The procedure, abridged:
(§1)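 T24 bladder carcinoma cells made GFP+ by retroviral transduction. Targets pulsed 4 h with 10 pM compound, washed three times in RPMI, then cocultured 18 h at 37 °C with Vγ9Vδ2 T-cells expanded 14 days from donor PBMCs (5 μM zoledronate, 100 U/mL IL2 every 2–3 days). % killing = eFluor780+ GFP+ of all GFP+ T24 cells, by flow cytometry. Basal untreated-target killing subtracted; mean ± SE, n = 3.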
Target sequence in this assay (O00481 30-513 limits assumed): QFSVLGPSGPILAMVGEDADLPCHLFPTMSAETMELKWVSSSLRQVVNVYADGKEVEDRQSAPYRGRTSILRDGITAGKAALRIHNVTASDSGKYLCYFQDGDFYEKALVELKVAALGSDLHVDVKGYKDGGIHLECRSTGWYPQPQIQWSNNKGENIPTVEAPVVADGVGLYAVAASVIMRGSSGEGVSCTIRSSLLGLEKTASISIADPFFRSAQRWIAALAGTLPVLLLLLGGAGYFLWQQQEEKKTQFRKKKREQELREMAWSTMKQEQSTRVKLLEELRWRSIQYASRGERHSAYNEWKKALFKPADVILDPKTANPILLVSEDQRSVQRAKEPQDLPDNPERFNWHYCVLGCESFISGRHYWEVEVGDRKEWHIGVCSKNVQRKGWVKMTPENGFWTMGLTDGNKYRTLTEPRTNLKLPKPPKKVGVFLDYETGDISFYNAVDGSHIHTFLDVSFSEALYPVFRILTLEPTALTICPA

Series [4] shares this target. The series can be described thus: Binding affinity to BTN3A1 in human PBMC-derived Vgamma9/Vdelta2 T cells assessed as induction of Vgamma9/Vdelta2 T cell mediated T-24 cell lysis co-expressing GFP at 10 pM preincubated 4 hrs followed by compound washout and subsequent Vgamma9Vdelta2 T cell addition at 1:1 effector/target ratio and measured after 18 hrs by fluorescence based assay. The class given is tissue-based. Put shortly:
as §1
Target sequence in this assay (O00481 30-513 limits assumed): as above

In series [5] the test system is T-24. The series can be described thus: Cytotoxicity against human T-24 cells co-expressing GFP assessed as reduction in cell viability at 10 pM after 4 hrs by eFluor 780 fixable viability dye based fluorescence assay. The settings on record: t-24, 4 h. The procedure, abridged: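 GFP+ T24 cells pulsed 4 h with 10 pM compound, washed, and held 18 h at 37 °C without effector cells (0:1 ratio). Dead targets measured by flow cytometry as eFluor780+ GFP+ fraction of total GFP+ T24 cells; mean ± SE, n = 3.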

Series [6] concerns the target T1, Butyrophilin subfamily 3 member A1. Kind of series: Potency index, ratio of HMBPP EC50 to test compound EC50 for activation of BTN3A1 in human PBMC-derived Vgamma9/Vdelta2 T cells. The settings on record: Vgamma9Vdelta2 T cell. The format is tissue-based.
Target sequence in this assay (O00481 30-513 limits assumed): as above
The nature of series [7]: Stability of compound in human serum at 5 mg and measured at 30 mins interval for up to 12 hrs by 31PNMR analysis. The format is ADME, cell-free. Put shortly: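 Compound, 5.0 mg in DMSO/D2O, with control 31P NMR recorded at 37 °C. Freshly thawed human serum then added and 31P NMR spectra recorded at 37 °C every 30 min over 12 h.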
The subject of series [8] is CD8-positive T cell. The series can be described thus: Activation of human PBMC derived CD-8 positive cells assessed as increase in alphabeta T cells at 0.1 to 10000 nM by Alexa Flour A88a staining based flow cytometry. The settings on record: dose nM 0.1-10000. The class given is functional. (A flow cytometer gives signals particle by particle.)
A short description of series [9]: Drug metabolism assessed as recombinant carboxypeptidase Y (unknown origin)-mediated hydrolysis of ester motif at 3 mg measured at 1 hr interval […] by 31PNMR analysis. The class given is ADME, Homo sapiens. Put shortly:
(§2)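 Compound, 3.0 mg in acetone-d6, mixed with TRIZMA buffer pH 7.6. Control 31P NMR taken at 25 °C, then carboxypeptidase Y (0.1 mg in TRIZMA) added. Spectra recorded at 25 °C after 10 min and then every 1 h for 12 h.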

A short description of series [10]: Drug metabolism assessed as recombinant carboxypeptidase Y (unknown origin)-mediated metabolite C formation and measured up to 15 hrs by HPLC analysis. The format is ADME. The settings on record: human.
Series [11] can be described thus: Drug metabolism assessed as recombinant carboxypeptidase Y (unknown origin)-mediated metabolite C formation and measured up to 15 hrs by LC-MS analysis. The class given is ADME. The note with it: human.
A short description of series [12]: Drug metabolism assessed as recombinant carboxypeptidase Y (unknown origin)-metabolite C formation at 3 mg measured at 1 hr interval for […] by 31PNMR analysis. The format is ADME, Homo sapiens. Put shortly: as §2
Series [13] can be described thus: Half life in human serum at 5 mg and measured up to 12 hrs by 31PNMR analysis. The class given is ADME, cell-free. Put shortly: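 Prodrug (5.0 mg) dissolved in DMSO/D2O; control 31P NMR spectrum recorded at 37 °C, then freshly thawed human serum added. 31P NMR spectra acquired at 37 °C every 30 min over 12 h to follow the prodrug signals.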

As a reminder, the EC50 is the midpoint of the concentration-response curve. In the case of `COC(=O)[C@H](C)NP(=O)(CC/C=C(\C)CO)Oc1ccccc1` (some centres undefined), the EC50 in series [1] was 0.617 nM.
On the same count and under the same terms, to `O=P(O)(O)C(O)(Cn1ccnc1)P(=O)(O)O` [ZOLEDRONIC ACID] belongs 3060 nM.
As to `O=P(O)(O)C(O)(Cc1cccnc1)P(=O)(O)O` [RISEDRONIC ACID], a half-maximal response in [2] (EC50) required 80 nM.
For the molecule `C/C(=C\CC(F)(F)P(=O)(N[C@@H](C)C(=O)OC(C)(C)C)Oc1ccccc1)CO` (some centres undefined), the result in [3] and in [4] was Active. For the same molecule, in series [5], the Activity result is recorded as “Non-Toxic”. For the same molecule, the EC50 in series [1] amounted to 25.8 nM.
With `C/C(=C\CCP(=O)(N[C@@H](C)C(=O)OCc1ccccc1)Oc1ccccc1)CO` (some centres undefined), the outcome in series [3] and in [4] was Active. Also, the Activity entry in series [5] is on record as “Non-Toxic”. For the same molecule, the Ratio EC50 in series [6] is 15000. Further, in [7], the Stabilty result is on record as “Stable”. Besides, the outcome in series [8] was inactive.
With `C/C(=C\CCP(=O)(N[C@@H](C)C(=O)OC(C)C)Oc1ccccc1)CO` (some centres undefined), in [1], the EC50 came out at 0.519 nM.
Take `C/C(=C\CCP(=O)(N[C@@H](C)C(=O)OC(C)(C)C)Oc1ccccc1)CO` (some centres undefined): the outcome in [3] and in series [4] was Active. Further, the Activity entry in series [5] was “Non-Toxic”. Besides, the half-maximal effective concentration (EC50) in series [1] was 73.4 nM.
In the case of `C/C(=C\CC(F)(F)P(=O)(N[C@@H](C)C(=O)OC(C)C)Oc1ccccc1)CO` (some centres undefined), the Drug metabolism entry in series [9], in series [10], in series [11] and in [12] was “Metabolite_Detected” each time. In [1], the EC50 was found to be 0.759 nM.
For `COC(=O)[C@H](C)NP(=O)(Oc1ccccc1)C(F)(F)C/C=C(\C)CO` (some centres undefined), the EC50 in [1] was found to be 0.728 nM. In addition, the Stabilty result in series [7] is reported as “Stable”.
For the molecule `C/C(=C\CC(F)(F)P(=O)(N[C@@H](C)C(=O)OCc1ccccc1)Oc1ccccc1)CO` (some centres undefined), the result in series [3] and in series [4] was Active. The Activity result in [5] is reported as “Non-Toxic”. The Ratio EC50 in series [6] came out at 15000. In [8], the result was inactive.
The half-life is the time in which the quantity being followed falls by half. High values mean slow decline, low ones rapid decline. Turning to `C/C(=C\COP(=O)(O)OP(=O)(O)O)CO`, the result in [3] and in series [4] was Active. Besides, the Activity result in series [5] is on record as “Non-Toxic”. In series [13], this molecule displayed a half-life above 12 h.

Values taken from ChEMBL document CHEMBL4665810, “Aryloxy Diester Phosphonamidate Prodrugs of Phosphoantigens (ProPAgens) as Potent Activators of Vγ9/Vδ2 T-Cell Immune Responses” (J Med Chem, 2020).
